In ChEMBL document CHEMBL4145615, “Indolyl Azaspiroketal Mannich Bases Are Potent Antimycobacterial Agents with Selective Membrane Permeabilizing Effects and in Vivo Activity” (J Med Chem, 2018):
Values after ≈ are worked out from the molar mass of the structure shown. Active and inactive are the calls of the source. The rule behind the calls is not given here.

How the values were obtained:
Cell membrane [1] = assay: Disruption of cell membrane potential in Mycobacterium bovis BCG ATCC 35734 at 100 uM after 20 mins to 5 days by DiOC2 dye-based fluorescence assay; details: Mycobacterium tuberculosis variant bovis BCG
How it was run: (§1)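 Controls were rifampicin 0.08 μM (negative) and CCCP 100 μM (positive). Membrane potential tracked by DiOC2 red/green fluorescence ratio over minutes–hours and days 1–5, versus drug-free cultures. 2–3 independent biological replicates.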

[2] = test system: Mycobacterium tuberculosis variant bovis BCG; assay: Antimycobacterial activity against Mycobacterium bovis BCG ATCC 35734 after 5 days in absence of glycerol by broth dilution method; type: functional; details: ATCC 35734, 120 h
[3] = test system: Mycobacterium tuberculosis variant bovis BCG; assay: Bactericidal activity against Mycobacterium bovis BCG ATCC 35734 assessed as 1000 fold reduction in CFU after 5 days; type: functional; details: ATCC 35734, 120 h, read-out: MBC99.9
How it was run: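 BCG ran 5 days at 37°C, 110 rpm; H37Rv ran 7 days at 37°C, 80 rpm. CFU counted on 7H10 agar. MBC99.9 is the 1000-fold CFU reduction versus inoculum at time zero. Average of 2 or more determinations.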

[4] = test system: Mycobacterium tuberculosis variant bovis BCG; assay: Antimycobacterial activity against Mycobacterium bovis BCG ATCC 35734 after 5 days by broth dilution method; type: functional; details: ATCC 35734, 120 h
[5] = test system: Mycobacterium tuberculosis variant bovis BCG; assay: Antimycobacterial activity against Mycobacterium bovis BCG ATCC 35734 after 5 days in presence of 10% FBS by broth dilution method; type: functional; details: ATCC 35734, 120 h
[6] = test system: Mycobacterium tuberculosis variant bovis BCG; assay: Bactericidal activity against Mycobacterium bovis BCG ATCC 35734 at 4 times MIC90 measured at 48 hrs by time kill assay relative to control; type: functional, organism-based
How it was run: (§2)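 Samples taken at 6, 12, 24 and 48 h, diluted and plated on 7H10 agar for CFU. Three independent biological replicates.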

Cell membrane [7] = assay: Disruption of cell membrane potential in Mycobacterium bovis BCG ATCC 35734 at 0.08 uM after 20 mins to 5 days by DiOC2 dye-based fluorescence assay; details: Mycobacterium tuberculosis variant bovis BCG; how it was run: as §1
[8] = test system: Mycobacterium tuberculosis variant bovis BCG; assay: Bactericidal activity against Mycobacterium bovis BCG ATCC 35734 at 4 times MIC90 measured up to 48 hrs by time kill assay relative to control; type: functional; how it was run: as §2
Cell membrane [9] = assay: Induction of cell membrane permeabilization in Mycobacterium bovis BCG ATCC 35734 at 4 times MIC90 after 12 hrs by SYTO9/propidium iodide staining-based fluorescence assay; details: Mycobacterium tuberculosis variant bovis BCG
How it was run: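 At each time point cells were washed into 0.9% NaCl at OD600 = 0.5 and stained with SYTO 9 and PI for 15 min at 37°C in the dark. Green (488/530 nm) and red (488/630 nm) fluorescence read. G/R ratio scaled between drug-free (0%) and 5% SDS (100%). Three biological replicates.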

Cell membrane [10] = assay: Disruption of cell membrane potential in Mycobacterium bovis BCG ATCC 35734 at 4 times MIC90 after 4 hrs by DiOC2 dye-based fluorescence assay; details: Mycobacterium tuberculosis variant bovis BCG; how it was run: as §1
Cell membrane [11] = assay: Disruption of cell membrane potential in Mycobacterium bovis BCG ATCC 35734 at 4 times MIC90 after 3 days by DiOC2 dye-based fluorescence assay; details: Mycobacterium tuberculosis variant bovis BCG; how it was run: as §1

SMILES	MIC50 [2]	MBC [3]	MIC50 [4]	MIC90 [4]	MIC50 [5]	fold change (FC) [8]	other results
N#CC(C#N)=NNc1cccc(Cl)c1	–	–	–	–	–	–	Activity (Cell membrane [1]): Active
CCCCCCCCn1cc(CN2CCC3(CC2)SCCCS3)c2ccc(OC)cc21	0.43 µM (≈ 0.198 µg/mL)	0.8 to 1.6 µM (≈ 0.369 to 0.737 µg/mL)	0.4 µM (≈ 0.184 µg/mL)	0.8 µM (≈ 0.369 µg/mL)	0.48 µM	–	–
CCCCCCCCn1cc(CN2CCC3(CC2)OCCO3)c2ccc(OC)cc21	1.6 µM (≈ 0.663 µg/mL)	3 to 6 µM (≈ 1.24 to 2.49 µg/mL)	2 µM (≈ 0.829 µg/mL)	4 µM (≈ 1.66 µg/mL)	1.1 µM	–	Activity [6]: inactive
CO[C@H]1/C=C/O[C@@]2(C)Oc3c(C)c(O)c4c(O)c(c(/C=N/N5CCN(C)CC5)c(O)c4c3C2=O)NC(=O)/C(C)=C\C=C\[C@H](C)[C@H](O)[C@@H](C)[C@@H](O)[C@@H](C)[C@H](OC(C)=O)[C@@H]1C	–	–	–	–	–	–	Activity (Cell membrane [7]): inactive
CCCCCCCCn1cc(CN2CCC3(CC2)OCCCO3)c2ccc(OC)cc21	0.35 µM (≈ 0.15 µg/mL)	0.8 to 1.6 µM (≈ 0.343 to 0.686 µg/mL)	0.3 µM (≈ 0.129 µg/mL)	0.8 µM (≈ 0.343 µg/mL)	0.33 µM	>100	–
CCCCCCCCn1cc(CN2CCC3(CC2)OCCCS3)c2ccc(OC)cc21	0.41 µM (≈ 0.182 µg/mL)	0.4 to 1.6 µM (≈ 0.178 to 0.711 µg/mL)	0.4 µM (≈ 0.178 µg/mL)	0.8 µM (≈ 0.356 µg/mL)	0.6 µM	>100	Activity (Cell membrane [9]): Active
CCCCCCCCn1cc(CN2CCC3(CC2)SCCS3)c2ccc(OC)cc21	0.27 µM (≈ 0.121 µg/mL)	0.8 to 1.6 µM (≈ 0.357 to 0.715 µg/mL)	0.5 µM (≈ 0.223 µg/mL)	0.8 µM (≈ 0.357 µg/mL)	0.28 µM	–	–
NNC(=O)c1ccncc1 [ISONIAZID]	–	–	–	–	–	>100	–
CCCCCCCCn1cc(CN2CCC3(CC2)OCCS3)c2ccc(OC)cc21	0.37 µM (≈ 0.159 µg/mL)	0.8 to 1.6 µM (≈ 0.345 to 0.689 µg/mL)	0.6 µM (≈ 0.258 µg/mL)	0.8 µM (≈ 0.345 µg/mL)	0.32 µM	–	–
CCCCCCCCn1cc(CN2CCCCCC2)c2c(F)cccc21	–	–	–	–	–	–	Activity (Cell membrane [10]): inactive; Activity (Cell membrane [11]): Active
